In ChEMBL document CHEMBL4130455, “Design, Synthesis, and Evaluation of Tetrahydropyrrolo[1,2-c]pyrimidines as Capsid Assembly Inhibitors for HBV Treatment” (ACS Med Chem Lett, 2017):

System: Hepatitis B virus
Test: Antiviral activity against HBV infected in human HepG2.2.15 cells assessed as inhibition of viral DNA level incubated for 3 days followed by medium replacement measured after 3 days by RT-PCR method
Assay type: functional, organism-based
Conditions: HepG2.2.15, 72 h
Method in brief: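 HepG2.2.15 cells seeded at 4 × 10^4 cells/well, compound exposure 3 days, then fresh medium and a further 3-day incubation. Supernatants collected and stored at −80 °C. HBV DNA extracted from supernatant and quantified by qPCR. IC50 reported as the mean of three experiments.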

COCOC(=O)C1=C2CCCN2C(c2nccs2)=NC1c1ccc(F)cc1Cl (centres undefined)
IC50: 2.1 µM

COC(=O)C1=C2C[C@@H](NS(C)(=O)=O)CN2C(c2nccs2)=N[C@H]1c1ccc(F)cc1Cl
IC50: 0.06 µM

CCOC(=O)C1=C2CCCN2C(c2ccccn2)=NC1c1ccc(F)cc1Cl (centres undefined)
IC50: > 10 µM

CCOC(=O)C1=C2COCCN2C(c2nccs2)=NC1c1ccc(F)cc1Br (centres undefined)
IC50: 2.5 µM

CCOC(=O)C1=C2C[C@H](O)CN2C(c2nccs2)=NC1c1ccc(F)cc1Cl (some centres undefined)
IC50: 320 µM

CCOC(=O)C1=C2CCCN2C(c2nccs2)=NC1c1nccs1 (centres undefined)
IC50: > 10 µM

CCOC(=O)C1=C2CCCCN2C(c2nccs2)=NC1c1ccc(F)cc1Cl (centres undefined)
IC50: 1.4 µM

COC(=O)C1=C2C[C@H](NS(C)(=O)=O)CN2C(c2nccs2)=N[C@H]1c1ccc(F)c(F)c1F
IC50: 10 µM

CCOC(=O)C1=C2CCCN2C(c2nccs2)=NC1c1cc(F)ccc1Cl (centres undefined)
IC50: > 10 µM

CCOC(=O)C1=C2CN(C(C)=O)CCN2C(c2nccs2)=NC1c1ccc(F)cc1Br (centres undefined)
IC50: 0.77 µM

COCCOC(=O)C1=C2CCCN2C(c2nccs2)=NC1c1ccc(F)cc1Cl (centres undefined)
IC50: > 10 µM

COC(=O)C1=C2C[C@H](NC(=O)OC(C)(C)C)CN2C(c2nccs2)=N[C@H]1c1ccc(F)cc1Cl
IC50: 30 µM

CCOC(=O)C1=C2CCCN2C(c2ncc(F)cc2F)=NC1c1ccc(F)cc1Cl (centres undefined)
IC50: 1.6 µM

COC(=O)C1=C(C)NC(c2ncc(F)cc2F)=N[C@H]1c1ccc(F)cc1Cl
IC50: 0.075 µM

CCOC(=O)C1=C2CCC(C)N2C(c2nccs2)=NC1c1ccc(F)cc1Cl (centres undefined)
IC50: 8000 µM

CCOC(=O)C1=C2CNCCN2C(c2nccs2)=NC1c1ccc(F)cc1Br (centres undefined)
IC50: 9.3 µM

CCOC(=O)C1=C2CNC(=O)CN2C(c2nccs2)=NC1c1ccc(F)cc1Br (centres undefined)
IC50: 3.5 µM

CCOC(=O)C1=C2CCCN2C(c2nccs2)=NC1c1ncc(F)cc1F (centres undefined)
IC50: > 10 µM

CCOC(=O)C1=C2CCCN2C(c2nccn2C)=NC1c1ccc(F)cc1Cl (centres undefined)
IC50: 2 µM

CCOC(=O)C1=C2CCCN2C(c2cnn(C)c2)=NC1c1ccc(F)cc1Cl (centres undefined)
IC50: > 10 µM

CCOC(=O)C1=C2CCCN2C(c2nccs2)=NC1c1ccc(F)cc1Cl (centres undefined)
IC50: 0.3 µM

COC(=O)C1=C2C[C@@H](NC(=O)OC(C)(C)C)CN2C(c2nccs2)=N[C@H]1c1ccc(F)cc1Cl
IC50: 50 µM

O=C(OCC(F)F)C1=C2CCCN2C(c2nccs2)=NC1c1ccc(F)cc1Cl (centres undefined)
IC50: 2 µM

CCOC(=O)C1=C2CCCN2C(c2nccs2)=NC1c1cccc(F)c1Cl (centres undefined)
IC50: 0.31 µM
